C2C12 statin: protects C2C12 myotubes from simvastatin toxicity | 330,000 tested, 0.78% active | AID 602340 | rescue of ATP level, % at 7.49 µM | ATP luminescence, 48 h; scaled: DMSO 0, geranylgeraniol control 100;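 active = mean ATP rescue above about 67%, or every replicate alone reaching that limit, limit read from the data, passing the limit was not always enough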;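 also: myotubes were challenged with 10 µM simvastatin during compound exposure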
Mot1-301 SUMO: SUMOylation pathway inhibition by Mot1-301 growth rescue | S. cerevisiae Mot1-301 growth rescue, ATP luminescence, 38.5C; percent above DMSO median, 100 means doubled | AID 2716 | growth rescue, % at 18.8 µM | 320,000 tested, 1% active;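 active = every valid replicate shows activation above 250% relative to neutral control wells; inactive = the rest, any valid replicate at or below 250%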
Cneo AK release: causes C. neoformans cell lysis; adenylate kinase release luminescence, 4 h; normalised: neutral wells 0, clomiphene wells 100; lysis activity, % at 15 µM; 360,000 tested, 0.2% active; AID 651654;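 active = mean lysis activity across replicates of at least 80%, whatever share of replicates individually reach that level; inactive = mean lysis activity below 80%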
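read-out = cell lysis signal | test system = log-phase Cryptococcus neoformans yeast cells | input = cells at 5 × 10^6 per mL | medium = fresh YPD growth medium | signal = luminescent adenylate kinase detection reagent | timing = 4 h at 37 °C static, read 1 h later | dosing = single dose | controls = Clomiphene as positive lysis control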
Efflux pump mplx: inhibitors of Candida antifungal efflux pumps expressed in yeast. S. cerevisiae Candida pump triplex, Nile Red efflux. inhibition, % at 10 µM. 330,000 tested, 0.44% active. AID 485275;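 active = plate passing quality check with inhibition over a set limit, or well fluorescence over plate mean plus 4 SD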;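 also: Nile Red retained in pooled yeast measured as flow cytometry median fluorescence; higher means more Nile Red kept so more efflux inhibition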
Numbers stand for hits; – = inactive; ? = inconclusive; · = no result given; + = active, no number. In the library only some 1.8% were active in any assay of this set; here they are far more common.

SMILES	C2C12 statin	Mot1-301 SUMO	Cneo AK release	Efflux pump mplx
CCOC(=O)c1sc(NC(=O)CSc2nccn2C)nc1C	–	–	–	–
CCS(=O)(=O)N1CCCC(C(=O)NCCc2ccc(OC)c(OC)c2)C1 (stereo not given)	127	–	–	–
CCCCn1c(C(C)NC(=O)c2cccs2)nc2ccccc21 (stereo not given)	135	–	–	–
O=C(O)CCC(=O)N1CCC(C(=O)c2cccc(Cl)c2)CC1	–	–	–	–
O=C(C[C@@H]1C=C[C@@H](NC(=O)c2ccc3c(c2)OCO3)[C@H](CO)O1)NCc1ccc(Cl)cc1	–	·	–	·
CO[C@@H](CN(C)Cc1ccc2c(c1)OCO2)[C@@H](C)CN(C(=O)c1ccccc1)[C@H](C)CO	–	·	96	·
COc1cc(/C=C2/C(=O)NN(c3ccc(Cl)cc3)C2=O)cc(Br)c1O	–	–	–	–
CCOC(=O)C1(CCCc2ccccc2)CCN(C(=O)CCOC)CC1	–	600	–	–
CC(C)n1cc(/C=C2\NC(=O)N(c3cccc(Cl)c3)C2=O)c2ccccc21	115	–	–	–
CCN(C(=O)c1cnc(N2CCN(c3ncccn3)CC2)c2ccccc12)c1cccc(Cl)c1	110	–	–	–
COc1ccc(-c2csc3ncnc(N4CCN(S(=O)(=O)c5cccc(Br)c5)CC4)c23)cc1	77	–	–	–
c1ccc(C(Cc2nc(-c3cccnc3)no2)c2ccccc2)cc1	·	–	·	–
C[C@@H]1CCCCO[C@H](CN(C)C(=O)CCC(F)(F)F)[C@@H](C)CN([C@@H](C)CO)C(=O)c2cc(NC(=O)CCC(F)(F)F)ccc2O1	·	·	–	·
Cn1nccc1C(=O)NC(=S)Nc1cc(Cl)cc(Cl)c1	–	334	–	–
Cc1onc(-c2ccccc2Cl)c1C(=O)N1CCC(C(N)=O)CC1	–	·	–	·
CC(=O)Nc1ccc(S(=O)(=O)Nc2cc(C)ccn2)cc1	·	–	·	–
CO[C@H]1CN(C)C(=O)c2ccc(NC(=O)NC(C)C)cc2OC[C@H](C)NC[C@H]1C	–	·	–	·
O=C(C[C@H]1CC[C@@H]2[C@H](COC[C@@H](O)CN2Cc2cccc(C(F)(F)F)c2)O1)NCc1ccc(Cl)cc1	–	·	109.8	·
Cc1ccc(S(=O)(=O)N2CCN(C(=O)COC(=O)c3cc(C)oc3C)CC2)cc1	98	–	–	–
O=C(Nc1cccnc1)c1ccccc1O	–	–	–	–
O=C(NCCN=C1NS(=O)(=O)c2ccccc21)c1ccccc1	–	–	–	–
CNC(=S)NCc1ccc(OC)cc1	·	–	·	–
COc1cccc(/C=N/NC(=O)c2ccc(COc3ccc(Cl)cc3Cl)o2)c1	–	322	–	–
CC(C(=O)NC(=O)NC1CCCCC1)N1CCN(C(c2ccccc2)c2ccccc2)CC1 (stereo not given)	–	·	–	–
C[C@@H]1CN([C@@H](C)CO)C(=O)c2cccc(NC(=O)Nc3ccccc3)c2O[C@@H]1CN(C)Cc1ccc(C(=O)Nc2ccccc2N)cc1	–	·	–	·
SMILES	C2C12 statin	Mot1-301 SUMO	Cneo AK release	Efflux pump mplx
O=C(Nc1ccccn1)NC1CCCCC1	·	–	·	–
CCCNC(=O)c1ccccc1NC(=O)c1ccc(CSc2ccccc2)cc1	–	358	–	–
O=C(Cn1cnc2c(cnn2-c2ccccc2)c1=O)c1ccc(Cl)cc1	143	–	–	–
COc1ccc(NC(=O)Nc2ccc3c(c2)CC(=O)N([C@H](C)CO)C[C@@H](C)[C@H](CN(C)C(=O)Nc2cccc4ccccc24)O3)cc1	–	·	–	·
C=CCSc1nc(=O)n2ccccc2n1	100	–	–	–
C[C@H]1CCCCO[C@@H](CN(C)Cc2ccncc2)[C@@H](C)CN([C@@H](C)CO)C(=O)c2cc(NC(=O)c3ccncc3)ccc2O1	·	·	–	·
Cc1ccc(-n2ccnc(SCC(=O)NC3CCCC3)c2=O)cc1F	–	–	–	–
Cc1cccn2c(=O)c(/C=C(\C#N)C(=O)NCc3ccco3)c(N3CCCCC3)nc12	–	–	–	–
COc1ccc(CN(Cc2cccn2C)C(=O)c2cc3cc(OC)ccc3[nH]2)cc1	124	–	–	–
N#C[C@@H]1[C@@H](c2ccccc2)[C@H](CO)N1S(=O)(=O)c1ccc(-c2ccccc2)cc1	88	·	–	·
CCC(C(=O)NCCCN1CCCCCC1)n1nc(C)c2sc3ccccc3c2c1=O (stereo not given)	–	–	–	–
C[C@H](CO)N1C[C@H](C)[C@@H](CN(C)S(=O)(=O)c2ccccc2)Oc2c(NC(=O)Nc3cccc4ccccc34)cccc2C1=O	–	·	103	·
O=[N+]([O-])c1cc(C(F)(F)F)ccc1NC1CCN(Cc2ccccc2)C1 (stereo not given)	–	262.2	–	–
Cc1cccc(N/N=C(\C#N)S(=O)(=O)C(C)(C)C)c1	·	–	·	–
C[C@H](CO)N1C[C@H](C)[C@@H](CN(C)Cc2ccncc2)OCCCC[C@H](C)Oc2ccc(NC(=O)NC3CCCCC3)cc2C1=O	–	·	111	·
C/C=C/c1ccc([C@@H]2[C@@H](C#N)N(S(=O)(=O)c3cccc(F)c3)[C@@H]2CO)cc1	–	·	109	·
O=C([C@H]1[C@H](CO)[C@H]2Cn3c(cccc3=O)[C@H]2N1CCC(F)(F)F)N1CCCCC1	–	·	93	·
CN(C)S(=O)(=O)Oc1ccccc1C(=O)Nc1cccc(C(F)(F)F)c1	–	·	–	–
Nc1c(C(=O)NCc2ccco2)nnn1CC(=O)Nc1ccccc1	97	–	–	–
COc1ccc(C(=O)c2ccc(OC)cc2O)c(O)c1	128	–	–	–
CCCCCNC(=O)c1ccc2c(=O)[nH]c3c(C(=O)NCC4CCCO4)sc(=S)n3c2c1 (stereo not given)	118	–	–	–
O=[N+]([O-])c1cc2c(c(CSc3nnc4ccccn34)c1)OCOC2	·	–	·	–
Cc1ccc(N(CC(=O)NCC2CCCO2)C(=O)CCC(=O)Nc2cc(C)on2)cc1 (stereo not given)	–	–	–	–
O=C(COc1ccc(Br)cc1Cl)c1ccc[nH]1	–	–	–	–
C[C@@H]1CCCCO[C@@H](CN(C)Cc2ccc(C(F)(F)F)cc2)[C@H](C)CN([C@@H](C)CO)C(=O)c2cc(NC(=O)c3ccncc3)ccc2O1	120.7	·	–	·
SMILES	C2C12 statin	Mot1-301 SUMO	Cneo AK release	Efflux pump mplx
CN1CCN(CCCNC(=O)c2ccc(/C=C3\Oc4ccccc4N(Cc4ccccc4F)C3=O)cc2)CC1	?	–	108	–
COCn1ccnc1C(O)(c1ccc(OC)cc1)c1ccc(OC)cc1	·	–	–	–
CC(=O)Nc1ccc(NS(=O)(=O)c2ccccc2)cc1	–	·	–	–
Cc1ccc(S(=O)(=O)NCC(=O)N2CCN(c3ccccc3F)CC2)cc1	·	–	·	–
Clc1ccc(-c2noc(CCCc3ccccc3)n2)cc1	·	–	·	–
N#Cc1ccc(C(=O)NCC(c2ccco2)N2CCCCC2)cc1 (stereo not given)	124	–	–	–
CCSc1nc(C2CC2)cc(-c2ccco2)c1C#N	99.8	–	–	–
Cc1cc(C(=O)O)cc(Br)c1N	·	326	·	–
CC(C)NC(=O)Nc1ccc2c(c1)C(=O)N([C@H](C)CO)C[C@H](C)[C@H](CN(C)Cc1ccncc1)OCCCC[C@H](C)O2	·	·	114	·

Compound activity from PubChem.
